These results are taken from ChEMBL document CHEMBL1143832, “EDP-420, a bicyclolide (bridged bicyclic macrolide), is active against Mycobacterium avium” (Antimicrob Agents Chemother, 2007).

Data set [1] has as its system Mycobacterium avium complex sp. Nature of the data set: Antimicrobial activity against Mycobacterium avium complex 101 infected C57BL/6 beige mouse spleen assessed as bacterial load at 100 mg/kg once daily 6 days a week for 4 weeks. It counts as functional. In a few lines: (§1)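 Female C57BL/6 beige mice, about 20 g, infected intravenously with about 3 × 10^7 MAC 101. Baseline mice harvested at 1 week, when treatment started: once daily, 6 days/week, for 4 weeks, alongside diluent-treated controls. Liver and spleen homogenized, diluted and plated on 7H10 agar, with CFU counted after 10 days at 37°C and expressed per gram. Student's t test.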

The test system is the same in data set [2]. Nature of the data set: Antimicrobial activity against clarithromycin resistant-Mycobacterium avium complex 101 infected C57BL/6 beige mouse liver assessed as bacterial load at 100 mg/kg once daily 6 days a week for 4 weeks. The format is functional. In a few lines:
(§2)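 Female beige mice (~20 g) infected intravenously with ~3 × 107 clarithromycin-resistant MAC 101 (from spleen of clarithromycin-treated MAC 101-infected mouse). Treatment started 1 week post-infection, once daily, 6 days/week, 4 weeks. Baseline mice harvested at 1 week; diluent-treated controls in parallel. Liver and spleen homogenized, diluted, plated on 7H10 agar, CFU counted after 10 days at 37°C. Mean CFU/g ± SEM.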

For data set [3] the test system is unchanged. Put plainly: Antimicrobial activity against clarithromycin resistant-Mycobacterium avium complex 101 infected C57BL/6 beige mouse spleen assessed as bacterial load at 100 mg/kg once daily 6 days a week for 4 weeks. The format is functional. In a few lines: as §2
Data set [4] has the same test system. Nature of the data set: Antimicrobial activity against Mycobacterium avium complex 101 infected C57BL/6 beige mouse liver assessed as bacterial load at 100 mg/kg once daily 6 days a week for 4 weeks. The format is functional. In a few lines:
as §1

In data set [5] the test system is Mycobacterium avium. Nature of the data set: Antimicrobial activity against macrolide-resistant Mycobacterium avium radiometric broth […] method. It counts as functional. In a few lines: (§3)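 MAC clinical blood isolates from AIDS patients; 5–10 colonies from 7H11 agar into 7H9 broth, inoculum ~5 × 10^4 CFU/ml by McFarland no. 1. Radiometric (BACTEC) broth […], T100 analysis. Controls: undiluted drug-free, 1:100 and 1:1,000 diluted inoculum, boiled-bacteria vial. Observation ~7 days. MIC range, MIC50 and MIC90 reported (susceptible n = 24; resistant n = 6).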

Data set [6] concerns Mycobacterium avium. Put plainly: Antimicrobial activity against macrolide-susceptible Mycobacterium avium by radiometric broth […] method. It counts as functional. In a few lines:
as §3

Data set [7] deals with Mycobacterium avium complex sp. Put plainly: Antimicrobial activity against clarithromycin resistant-Mycobacterium avium complex 101 infected C57BL/6 beige mouse liver assessed as bacterial load at 40 mg/kg once daily 6 days a week for 4 weeks. It counts as functional. In a few lines:
as §2

Data set [8] shares this test system. Nature of the data set: Antimicrobial activity against Mycobacterium avium complex 101 infected C57BL/6 beige mouse liver assessed as bacterial load at 40 mg/kg once daily 6 days a week for 4 weeks. It counts as functional. In a few lines:
as §1

Data set [9] shares this test system. Put plainly: Antimicrobial activity against Mycobacterium avium complex 101 infected C57BL/6 beige mouse spleen assessed as bacterial load at 40 mg/kg once daily 6 days a week for 4 weeks. It counts as functional. In a few lines:
as §1

The test system is the same in data set [10]. Nature of the data set: Antimicrobial activity against clarithromycin resistant-Mycobacterium avium complex 101 infected C57BL/6 beige mouse spleen assessed as bacterial load at 40 mg/kg once daily 6 days a week for 4 weeks. The format is functional. In a few lines:
as §2

Data set [11] in a line: Tmax in mouse serum at 15 mg/kg, po. The format is ADME, organism-based. On the set-up: dose 15 mg/kg, route oral.
The nature of data set [12]: Half life in mouse serum at 15 mg/kg, po. It counts as ADME, organism-based. On the set-up: dose 15 mg/kg, route oral.
The nature of data set [13]: Cmax in mouse serum at 15 mg/kg, po. It counts as ADME, organism-based. On the set-up: dose 15 mg/kg, route oral.
In data set [14] the test system is Mycobacterium avium complex sp. Put plainly: Antimicrobial activity against Mycobacterium avium complex 101 infected C57BL/6 beige mouse spleen assessed as bacterial load after 12 weeks. The format is functional.
The test system is the same in data set [15]. Nature of the data set: Antimicrobial activity against Mycobacterium avium complex 101 infected C57BL/6 beige mouse spleen assessed as bacterial load after 8 weeks. It counts as functional.
The test system is the same in data set [16]. Put plainly: Antibacterial activity against Mycobacterium avium complex 101 in U937 cells at 0.5 ug/ml after 4 days. The following applies: U-937.

Converted amounts (≈) assume the structure as drawn. The source made the active and inactive calls. The calls are words filed in the database; no cut-off is given here. Where only a bound is given, the exact number is not on record here.

A word on the MIC: it is the lowest concentration that inhibits growth of the organism. High values mean a less susceptible organism, low ones a more susceptible organism. As usually defined, the MIC50 is the lowest concentration that inhibits either 50% of growth or 50% of the strains tested, depending on the study. One may read the MIC90 as the lowest concentration that inhibits either 90% of growth or 90% of the strains tested, depending on the study. A lower MIC90 goes with greater potency. For the molecule `CC[C@H]1OC(=O)[C@H](C)[C@@H](O[C@H]2C[C@@](C)(OC)[C@@H](O)[C@H](C)O2)[C@H](C)[C@@H](O[C@@H]2O[C@H](C)C[C@H](N(C)C)[C@H]2O)[C@](C)(OC)C[C@@H](C)C(=O)[C@H](C)[C@@H](O)[C@]1(C)O` [CLARITHROMYCIN], the CFU in [1] is on record as 6.6 10^7/g; in data set [2], 2.8 10^8/g; in data set [3], 8 10^8/g; in data set [4], 2.8 10^7/g. In addition, the MIC in data set [5] was greater than 64 µg/mL. Also, the MIC50 in data set [6] amounted to 2 µg/mL (≈ 2.67 µM). This molecule showed an MIC90 in data set [6] of 4 µg/mL (≈ 5.35 µM).

Regarding `O[C@@H](c1cc(C(F)(F)F)nc2c(C(F)(F)F)cccc12)[C@H]1CCCCN1` [MEFLOQUINE], the CFU is reported as 2.9 10^7/g in [7], 1.8 10^7/g in [8], 4.8 10^7/g in data set [9] and 4.6 10^7/g in data set [10].

Usually Tmax stands for the time at which the peak concentration occurs. The term half-life denotes the time in which the quantity being followed falls by half. The Cmax is the maximum level reached in the sampled fluid or tissue. For `CC[C@H]1OC(=O)[C@H](C)C(=O)[C@H](C)[C@@H](O[C@@H]2O[C@H](C)C[C@H](N(C)C)[C@H]2O)[C@](C)(OC)C[C@@H](C)C(=O)[C@H](C)[C@H]2N(CCCCn3cnc(-c4cccnc4)c3)C(=O)O[C@]12C` [TELITHROMYCIN], in data set [11], the Tmax amounted to 1 h. This molecule also showed a half-life in data set [12] of 1.5 h. The molecule also registered a Cmax in data set [13] of 5500 ng/mL. In [6], this molecule gave an MIC50 of 32 µg/mL (≈ 39.4 µM) and an MIC90 greater than 64 µg/mL.

Consider `CC[C@H]1OC(=O)[C@H](C)C(=O)[C@H](C)[C@@H](O[C@@H]2O[C@H](C)C[C@H](N(C)C)[C@H]2O)[C@@]2(C)C[C@@H](C)/C(=N\C(C)=O)[C@H](C)[C@@H](OC/C(=N\OCc3ccc(-n4cccn4)nc3)CO2)[C@]1(C)O` [MODITHROMYCIN], for which the CFU is recorded as 1.2 10^7/g in [1]; 2.5 10^5/g in [14]; 2.5 10^8/g in [7]; 1.7 10^8/g in [2]; 2.3 10^5/g in [15]; 5.7 10^8/g in data set [3]. Further, the CFU in data set [4] was 7.1 10^6/g; in [10], 2.7 10^8/g. Besides, the Tmax in data set [11] was 1.5 h. In addition, in data set [12], the half-life was 3.3 h. The Cmax in [13] was determined as 2500 ng/mL. In data set [16], the result was Active. In data set [5], this molecule registered a minimum inhibitory concentration (MIC) of 32 µg/mL (≈ 38 µM). This molecule displayed an MIC50 in data set [6] of 4 µg/mL (≈ 4.76 µM). Besides, the MIC90 in [6] came out at 8 µg/mL (≈ 9.51 µM).

Molecule `CC[C@H]1OC(=O)[C@H](C)[C@@H](O[C@H]2C[C@@](C)(OC)[C@@H](O)[C@H](C)O2)[C@H](C)[C@@H](O[C@@H]2O[C@H](C)C[C@H](N(C)C)[C@H]2O)[C@](C)(O)C[C@@H](C)CN(C)[C@H](C)[C@@H](O)[C@]1(C)O` [AZITHROMYCIN] had an MIC in data set [5] greater than 512 µg/mL. In [6], this molecule returned an MIC50 of 16 µg/mL (≈ 21.4 µM) and an MIC90 of 16 µg/mL (≈ 21.4 µM).
